# ChEMBL document CHEMBL3877293, “Synthesis and Antineoplastic Evaluation of Novel Unsymmetrical 1,3,4-Oxadiazoles” (J Med Chem, 2016)
# Activity calls are given as the source filed them. No cut-off for these calls is given here.
# Legend:
# HeLa [1] = assay: Antiproliferative activity against human HeLa cells at 2 uM after 72 hrs by XTT assay; format: functional, cell-based
# [2] = Antiproliferative activity against human RD cells after 72 hrs by XTT assay; format: functional, cell-based
# Summary of the method: (§1)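 Cells plated at 1500–2000 per well by doubling time, treated after 24 h with a concentration series in six triplicate wells, and incubated 72 h without a medium change. XTT reagent was then added for 4 h at 37 °C and absorbance read at 490 nm. IC50 is the concentration halving absorbance versus untreated cells. Experiments run in triplicate.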
# [3] = Antiproliferative activity against human SH-SY5Y cells after 72 hrs by XTT assay; format: functional, cell-based; summary of the method: as §1
# [4] = Antiproliferative activity against human LAN1 cells after 72 hrs by XTT assay; format: functional, cell-based; conditions: LAN1, 72 h; summary of the method: as §1
# HeLa [5] = assay: Selectivity ratio of IC50 for human MCF7 cells to IC50 for human HeLa cells; format: functional
# Summary of the method: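 XTT viability: 1500–2000 cells/well plated by doubling time; compounds added after 24 h, then 72 h further culture without medium change. XTT reagent 4 h at 37 °C, absorbance read at 490 nm. IC50 is the concentration halving absorbance versus untreated cells; triplicate experiments. Ratio is MCF7 IC50 divided by IC50 in the named line.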
# [6] = Antiproliferative activity against human MRC5 cells after 72 hrs by XTT assay; format: cell-based; conditions: MRC5, 72 h; summary of the method: as §1
# HeLa [7] = assay: Cytotoxicity against human HeLa cells assessed as inhibition of colony formation after 2 weeks by crystal violet staining based assay; format: functional, cell-based
# Summary of the method: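 HeLa seeded at 100-200 cells/well in six-well plates and treated with 0.3 or 0.03 μM compound (DMSO control). Medium with compound changed every 3 days for about two weeks, until control colonies were visible. Colonies fixed and stained with 6.0% glutaraldehyde/0.5% crystal violet for 30 min, then counted against control. Done in triplicate.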
# [8] = Cell cycle arrest in human HeLa cells assessed as G2/M phase accumulation at 1 uM after 8 hrs by propidium iodide staining based flow cytometry (reference value: 18.1%); format: functional
# [9] = Cell cycle arrest in human MCF7 cells assessed as G1 phase accumulation at 1 uM after 24 hrs by propidium iodide staining based flow cytometry (reference value: 54.1 +/- 1.52%); format: functional
# [10] = Cell cycle arrest in human MCF7 cells assessed as G1 phase accumulation at 1 uM after 144 hrs by propidium iodide staining based flow cytometry (reference value: 65.9%); format: functional
# [11] = Cell cycle arrest in human MCF7 cells assessed as S phase accumulation at 1 uM after 144 hrs by propidium iodide staining based flow cytometry (reference value: 17.8%); format: functional
# [12] = Cell cycle arrest in human NCI-H1299 cells assessed as G1 phase accumulation at 1 uM after 24 hrs by propidium iodide staining based flow cytometry (reference value: 61.2 +/- 1.69%); format: functional
# [13] = Cell cycle arrest in human NCI-H1299 cells assessed as S phase accumulation at 1 uM after 24 hrs by propidium iodide staining based flow cytometry (reference value: 16.4 +/- 1.76%); format: functional
# [14] = Cell cycle arrest in human RD cells assessed as subG1 phase accumulation at 1 uM after 24 hrs by propidium iodide staining based flow cytometry relative to DMSO control; format: functional
# [15] = Cell cycle arrest in human RD cells assessed as G1 phase accumulation at 1 uM after 24 hrs by propidium iodide staining based flow cytometry (reference value: 56.7 +/- 1.48%); format: functional
# [16] = Cell cycle arrest in human A549 cells assessed as G1 phase accumulation at 1 uM after 24 hrs by propidium iodide staining based flow cytometry (reference value: 65.4 +/- 1.84%); format: functional
# [17] = Cell cycle arrest in human A549 cells assessed as G2/M phase accumulation at 1 uM after 24 hrs by propidium iodide staining based flow cytometry (reference value: 27 +/- 1.32%); format: functional
# [18] = Cell cycle arrest in human Kelly cells assessed as S phase accumulation at 1 uM after 24 hrs by propidium iodide staining based flow cytometry (reference value: 16.1 +/- 1.28%); format: functional
# [19] = Cell cycle arrest in human LAN1 cells assessed as G1 phase accumulation at 1 uM after 24 hrs by propidium iodide staining based flow cytometry (reference value: 60.3 +/- 1.82%); format: functional
# [20] = Cell cycle arrest in human PC3 cells assessed as S phase accumulation at 1 uM after 24 hrs by propidium iodide staining based flow cytometry (reference value: 6.2 +/- 0.94%); format: functional; conditions: PC-3
# [21] = Cell cycle arrest in human PC3 cells assessed as G2/M phase accumulation at 1 uM after 24 hrs by propidium iodide staining based flow cytometry (reference value: 26.8 +/- 1.69%); format: functional; conditions: PC-3
# [22] = Cell cycle arrest in human NB-1 cells assessed as S phase accumulation at 1 uM after 24 hrs by propidium iodide staining based flow cytometry (reference value: 3.8%); conditions: nb1, 24 h
# [23] = Cell cycle arrest in human NB1 hTERT cells assessed as G1 phase accumulation at 1 uM after 24 hrs by propidium iodide staining based flow cytometry (reference value: 52.3%); format: functional
# [24] = Cell cycle arrest in human NB1 hTERT cells assessed as G1 phase accumulation at 1 uM after 48 hrs by propidium iodide staining based flow cytometry (reference value: 62.5%); format: functional
# SH-SY5Y = assay: Disruption of beta-tubulin network in human SH-SY5Y cells assessed as apoptotic nuclei at 1 uM after 24 hrs by DAPI staining based immunofluorescence microscopic analysis; format: cell-based
# Summary of the method: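 Cells seeded on glass coverslips (1 x 10^5/well), treated 24 h, fixed in 4% paraformaldehyde 15 min, permeabilized with 0.5% Triton X-100, blocked in 5% BSA/PBS, stained overnight at 4 °C with anti-β-tubulin (1:200) then fluorescent secondary antibody; nuclei counterstained with DAPI; microtubule organization and nuclear morphology examined by fluorescence microscopy.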
# MCF7 = assay: Increase in p53 expression in human MCF7 cells at 1 uM after 24 hrs by immunoblot method relative to control; format: functional
# Summary of the method: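 After 24 h treatment at 1 μM, cells lysed in Tris pH 8/NaCl/glycerol/NP-40/EDTA buffer with protease inhibitors. Equal lysate amounts run on 10% SDS gels, blotted to nitrocellulose, probed for p53 with GAPDH as loading control, detected by enhanced chemiluminescence. Bands quantified by densitometry against GAPDH and compared with untreated cells; three independent experiments.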
# A549 = assay: Induction of apoptosis in human A549 cells assessed as necrotic cells at 5 uM after 72 hrs by Annexin-V FITC/propidium iodide staining based flow cytometry (reference value: 1.6%); format: functional
# [25] = Induction of apoptosis in human NB-1 cells assessed as early apoptotic cells at 5 uM after 72 hrs by Annexin-V FITC/propidium iodide staining based flow cytometry (reference value: 3.2%); format: cell-based; conditions: nb1, 72 h
# [26] = Induction of apoptosis in human NB1 hTERT cells assessed as necrotic cells at 5 uM after 72 hrs by Annexin-V FITC/propidium iodide staining based flow cytometry (reference value: 1.6%); format: functional
# [27] = Antiproliferative activity against human IBR3G cells after 72 hrs by XTT assay; format: cell-based; summary of the method: as §1
# [28] = Antiproliferative activity against human MRC5-SV1 S40 cells after 72 hrs by XTT assay; format: functional, cell-based; summary of the method: as §1
smiles,measurement,setting,value
Cc1[nH]c2c(c1-c1nnc(-c3ccccc3)o1)Cc1ccccc1-2,Activity,HeLa [1],Active
same,IC50,[2],60 nM
same,IC50,[3],70 nM
same,IC50,[4],380 nM
same,Ratio IC50,HeLa [5],28 - 34
same,IC50,[6],190 nM
same,inhibition,HeLa [7],Dose-dependent effect
same,Activity,[8],45.3%
same,Activity,[9],15.7 to 30.1%
same,Activity,[10],14.5%
same,Activity,[11],5.6%
same,Activity,[12],17.8%
same,Activity,[13],7.6%
same,Activity,[14],6.1%
same,Activity,[15],36.9%
same,Activity,[16],11.4%
same,Activity,[17],65.3%
same,Activity,[18],9.7%
same,Activity,[19],11.8%
same,Activity,[20],4.7%
same,Activity,[21],72%
same,Activity,[22],3.2%
same,Activity,[23],58.8%
same,Activity,[24],41.1%
same,Activity,SH-SY5Y,Active
same,fold change (FC),MCF7,2 - 3
same,Activity,A549,4.6%
same,Activity,[25],4.2%
same,Activity,[26],2.1%
same,IC50,[27],770 nM
same,IC50,[28],130 nM
